This is a sample that favours compounds with a hit; in the whole collection about 4.7% have one here.
RGS4 pot = RGS4 potentiation or activation | HEK293 M3R/inducible RGS4, carbachol calcium flux Fluo4; hits give low values | B-score at 10 µM | 310,000 tested, 0.92% active | AID 463111;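 active means B-score of the integrated calcium signal more than 4 SD below the library mean, with starting fluorescence not abnormally high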;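 further: negative B-score means reduced calcium response which marks RGS4 activation or potentiation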
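System – HEK293 FlpIn-TREx cells, stable M3R, doxycycline-inducible RGS4 · Reagent – ECmax carbachol challenge · Times – compound preincubation 20 min at room temperature before agonist · Technique – Fluo4 fluorescence kinetic imaging of calcium · Measure – B score of integrated Fluo4 ratio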
MrgX1 allo act = allosterically activates human MrgX1 receptor signaling; MrgX1-HEK293, Fluo-4 calcium flux, FDSS; hits give high values; Q96LB2; 310,000 tested, 0.63% active; B-score at 10 µM;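 active means plate-corrected calcium response at least 3 library SD above typical, normal starting fluorescence, not activating the receptor alone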;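 further: compound read alongside a low EC10 to EC30 dose of BAM8-22 agonist; peak minus trough fluorescence over baseline measured at the second addition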
Target sequence (Q96LB2 whole entry, looked up): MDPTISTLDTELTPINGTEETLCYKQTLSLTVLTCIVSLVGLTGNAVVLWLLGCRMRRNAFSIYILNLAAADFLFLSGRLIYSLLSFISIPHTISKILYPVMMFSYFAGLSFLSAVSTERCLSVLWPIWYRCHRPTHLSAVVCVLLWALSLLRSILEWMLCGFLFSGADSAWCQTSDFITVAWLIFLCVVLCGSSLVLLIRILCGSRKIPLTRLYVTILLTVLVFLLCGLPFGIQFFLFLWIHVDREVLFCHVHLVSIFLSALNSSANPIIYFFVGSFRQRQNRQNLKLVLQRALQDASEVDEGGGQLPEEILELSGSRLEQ
MrgX1 ag = activates human MrgX1 receptor signaling; Q96LB2; MrgX1-HEK293 cells, Fluo-4 calcium fluorescence, agonist mode; hits give high values; B-score at 10 µM; 310,000 tested, 0.44% active;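 active means calcium response B-score plate-corrected fluorescence ratio at least 3 library SD, with starting fluorescence B-score inside 5 SD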
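Material: MrgX1-expressing HEK293 cells / Dosing: compound as first of three additions / Incubation: overnight seeding, then 1 h dark dye loading / Signal: Fluo-4 NW calcium fluorescence / Evaluation: B-scored fluorescence response ratio / Benchmarks: positive and negative control wells on each plate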
RGS4 inh = human RGS4 inhibition. P49798. HEK293 M3R/RGS4 inducible, Fluo-4 calcium flux; hits give high values; triggered by carbachol at its EC20. B-score at 10 µM. 310,000 tested, 0.45% active;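 active means B-score, a plate-corrected calcium signal, over three deviations above library mean, with baseline fluorescence within five deviations of library mean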;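 further: RGS4 expression induced by doxycycline in cells with stable M3 receptor; B-score is computed from the integrated fluorescence ratio over baseline after carbachol; higher B-score means a larger calcium signal and so more RGS4 inhibition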
Target sequence (P49798 whole entry, looked up): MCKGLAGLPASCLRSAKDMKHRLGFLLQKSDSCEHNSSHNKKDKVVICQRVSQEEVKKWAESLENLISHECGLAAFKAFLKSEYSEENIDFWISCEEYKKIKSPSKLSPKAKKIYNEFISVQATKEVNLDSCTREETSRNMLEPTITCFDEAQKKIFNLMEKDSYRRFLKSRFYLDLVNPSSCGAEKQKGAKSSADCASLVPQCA
KCC2 mod = modulates chloride dependent transport by human KCC2; AID 1456; Q9H2X9; B-score of Tl+ flux slope (higher = more flux/activation; lower = inhibition) at 10 µM; KCC2 cells, thallium flux FluoZin-2 fluorescence; 190,000 tested, 2.2% active;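 active means thallium flux slope and its plate-corrected score both differing from the plate sample mean at a set confidence after two filtering rounds, in either direction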;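 further: slope of fluorescence scaled to starting intensity during 10 to 20 s after thallium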
MrgX1 antag = blocks BAM8-22 activation of human MrgX1 receptor | B-score at 10 µM | MRGX1-HEK293 calcium flux, Fluo-4, BAM8-22 antagonism; hits give low values | Q96LB2 | 310,000 tested, 1.3% active;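 active means calcium-response B-score plate-corrected more than 3 library SD below zero, starting fluorescence within 5 deviations, no agonist response on first addition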;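 further: peak minus trough fluorescence over baseline after final BAM8-22 challenge near maximal dose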
MrgX1 allo conf = reconfirmed allosteric activator of human MrgX1 receptor. shares compounds with MrgX1 allo act. MrgX1-HEK293, Fluo-4 calcium fluorescence, FDSS. activation (ratio percentage), % at 10 µM. 1,200 tested, 13% active;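 active means ratio at least 3 SD above the weak peptide control, stable starting fluorescence, no direct agonism earlier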;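 further: compound followed by low BAM8-22 agonist challenge near EC20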
HEK293 Ca flux = MrgX1 antagonist counter-screen hit in parental HEK293 cells | shares compounds with MrgX1 antag | Fluo-4 calcium fluorescence, FDSS | fluorescence ratio F(max-min)/F0 at 10 µM | 4,000 tested, 2% active | AID 624111;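 active means duplicate-averaged calcium fluorescence ratio at least three times the standard deviation of buffer wells, a nonspecific response in parental cells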
HEK293 Ca counter = activity in parental HEK293 cells without MrgX1. parental HEK293 calcium flux, Fluo-4 fluorescence ratio; hits give high values. fluorescence ratio F(max-min)/F0 at 10 µM. 4,000 tested, 0.4% active. AID 624114. shares compounds with MrgX1 antag;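 active means calcium fluorescence ratio, averaged over duplicates, at least 3 SD of the buffer-well ratio, meaning a nonspecific response in receptor-free cells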;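 further: untransfected parental HEK293 lacking MrgX1 used as counterscreen for MrgX1 allosteric activators; fluorescence change taken during the second addition on a kinetic imager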
HEK293 Ca cntr2 = counter-screen for MrgX1 activators: effect in parental HEK293 cells | 4,000 tested, 8.7% active | fluorescence ratio F(max-min)/F0 at 10 µM | shares compounds with MrgX1 antag | Fluo-4 calcium fluorescence (FDSS); hits give high values;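 active means calcium fluorescence ratio at least three times the spread of buffer wells, meaning a non-specific response in parental cells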
* = called active by the depositor.

How did NC(=S)n1[nH]c(-c2ccc([N+](=O)[O-])cc2)c(N=Nc2ccc(O)cc2)c1=O do in these assays?
RGS4 pot: inactive; MrgX1 allo act: inactive; MrgX1 ag: inactive; RGS4 inh: inactive; MrgX1 antag: inactive

What do the screens show for `Cc1onc(-c2ccccc2)c1C(=O)NC(=S)NNC(=O)c1ccncc1`?
RGS4 pot: inactive; MrgX1 allo act: inactive; MrgX1 ag: inactive; RGS4 inh: inactive; KCC2 mod: 0.9; MrgX1 antag: inactive

Results for O=C(CCn1c(=S)oc2ccccc21)NC1CCCCCC1 ?
RGS4 pot: inactive; MrgX1 allo act: 7*; MrgX1 ag: inactive; RGS4 inh: inactive; KCC2 mod: -0.32; MrgX1 antag: inactive; MrgX1 allo conf: inactive; HEK293 Ca flux: inactive; HEK293 Ca counter: inactive; HEK293 Ca cntr2: inactive

Results for CC(=O)N(CCC1(c2ccc(C)cc2)CCOC(C(C)C)C1)Cc1ccco1 (centres undefined) ?
RGS4 pot: inactive; MrgX1 allo act: 10*; MrgX1 ag: inactive; RGS4 inh: inactive; KCC2 mod: -1.5; MrgX1 antag: inactive; MrgX1 allo conf: inactive; HEK293 Ca flux: inactive; HEK293 Ca counter: inactive; HEK293 Ca cntr2: inactive

What do the screens show for `COc1cc(/C=C2/C(=N)N3C(=NC2=O)SN=C3S(=O)(=O)C(C)C)ccc1OC(=O)c1ccco1`?
RGS4 pot: inactive; MrgX1 allo act: 38*; MrgX1 ag: inactive; RGS4 inh: inactive; MrgX1 antag: inactive; MrgX1 allo conf: 37%*; HEK293 Ca flux: inactive; HEK293 Ca counter: inactive; HEK293 Ca cntr2: inactive

How did CCc1cccc(OCC(=O)Nc2ccccc2N2CCCC2)c1 do in these assays?
RGS4 pot: inactive; MrgX1 allo act: 19*; MrgX1 ag: inactive; RGS4 inh: inactive; MrgX1 antag: inactive; MrgX1 allo conf: inactive; HEK293 Ca flux: inactive; HEK293 Ca counter: inactive; HEK293 Ca cntr2: inactive

What do the screens show for `COc1ccc(Br)c(C(=O)Nc2ccc(F)cc2)c1`?
RGS4 pot: inactive; MrgX1 allo act: 6.9*; MrgX1 ag: inactive; RGS4 inh: inactive; MrgX1 antag: inactive; MrgX1 allo conf: inactive; HEK293 Ca flux: inactive; HEK293 Ca counter: inactive; HEK293 Ca cntr2: inactive

Results for O=C(c1ccc(Br)cc1)N(c1ccccn1)C1CCCCC1 ?
RGS4 pot: inactive; MrgX1 allo act: 19*; MrgX1 ag: inactive; RGS4 inh: inactive; KCC2 mod: -0.47; MrgX1 antag: inactive; MrgX1 allo conf: inactive; HEK293 Ca flux: inactive; HEK293 Ca counter: inactive; HEK293 Ca cntr2: inactive

What do the screens show for `COc1ccc(NC(=O)c2ccccc2NS(=O)(=O)c2ccc(CNC(C)=O)cc2)c(OC)c1`?
RGS4 pot: inactive; MrgX1 allo act: inactive; MrgX1 ag: inactive; RGS4 inh: inactive; MrgX1 antag: inactive

What do the screens show for `Cc1ccc(CC(=O)Nc2ncc([N+](=O)[O-])s2)cc1`?
RGS4 pot: inactive; MrgX1 allo act: inactive; MrgX1 ag: inactive; RGS4 inh: inactive; KCC2 mod: -0.66; MrgX1 antag: inactive

How did COc1ccccc1NC(=O)C(C)Nc1ccc(C)c(Cl)c1 (centres undefined) do in these assays?
RGS4 pot: inactive; MrgX1 allo act: 6.9*; MrgX1 ag: inactive; RGS4 inh: inactive; KCC2 mod: -0.85; MrgX1 antag: inactive; MrgX1 allo conf: inactive; HEK293 Ca flux: inactive; HEK293 Ca counter: inactive; HEK293 Ca cntr2: inactive

What do the screens show for `Cc1nc2nc(C)c(NS(=O)(=O)c3ccc(C4CCCCC4)cc3)c(=O)n2[nH]1`?
RGS4 pot: inactive; MrgX1 allo act: inactive; MrgX1 ag: inactive; RGS4 inh: inactive; MrgX1 antag: inactive

How did O=c1c2ccccc2c2ccccc2c(=O)n1CC1CCCO1 (centres undefined) do in these assays?
RGS4 pot: inactive; MrgX1 allo act: 9.2*; MrgX1 ag: inactive; RGS4 inh: inactive; KCC2 mod: -0.031; MrgX1 antag: inactive; MrgX1 allo conf: inactive; HEK293 Ca flux: inactive; HEK293 Ca counter: inactive; HEK293 Ca cntr2: inactive

Results for COc1ccc2c(c1OC)C(=O)N(c1ccc(F)cc1)C2 ?
RGS4 pot: inactive; MrgX1 allo act: inactive; MrgX1 ag: inactive; RGS4 inh: inactive; MrgX1 antag: inactive

What do the screens show for `CCOC(=O)/C(C(=Nc1ccccc1)Nc1ccccc1)=C(\C)O`?
RGS4 pot: inactive; MrgX1 allo act: 7.7*; MrgX1 ag: inactive; RGS4 inh: inactive; MrgX1 antag: inactive; MrgX1 allo conf: inactive; HEK293 Ca flux: inactive; HEK293 Ca counter: inactive; HEK293 Ca cntr2: inactive

How did O=c1cc(C(O)C[N+](=O)[O-])occ1OCc1ccccc1 (centres undefined) do in these assays?
RGS4 pot: inactive; MrgX1 allo act: inactive; MrgX1 ag: inactive; RGS4 inh: inactive; MrgX1 antag: inactive

What do the screens show for `CN1C(c2ccc(F)cc2)=CS/C1=C(/C#N)c1nnc(N2CCOCC2)n1-c1ccccc1`?
RGS4 pot: inactive; MrgX1 allo act: inactive; MrgX1 ag: inactive; RGS4 inh: inactive; KCC2 mod: -2.1; MrgX1 antag: inactive

How did Cc1ccc(S(=O)(=O)n2c(C)nc3ccccc32)cc1 do in these assays?
RGS4 pot: inactive; MrgX1 allo act: inactive; MrgX1 ag: inactive; RGS4 inh: inactive; MrgX1 antag: inactive

How did CCC(C)[C@H](NC(=O)N1CC(=O)Nc2ccccc21)C(=O)N1CCC(C(=O)O)CC1 (some centres undefined) do in these assays?
RGS4 pot: inactive; MrgX1 allo act: inactive; MrgX1 ag: inactive; RGS4 inh: inactive; MrgX1 antag: inactive

How did Cc1cccc(/C=C2/Sc3ccc(C(=O)N4CCOCC4)cc3NC2=O)c1 do in these assays?
RGS4 pot: inactive; MrgX1 allo act: 23*; MrgX1 ag: inactive; RGS4 inh: inactive; MrgX1 antag: inactive; MrgX1 allo conf: inactive; HEK293 Ca flux: inactive; HEK293 Ca counter: inactive; HEK293 Ca cntr2: inactive

Screening data deposited in PubChem by several laboratories.
